Measured values reported in ChEMBL document CHEMBL4834437, “Improvement of Oral Bioavailability of Pyrazolo-Pyridone Inhibitors of the Interaction of DCN1/2 and UBE2M” (J Med Chem, 2021).

How the values were obtained:
[1] = mouse, in vivo, po, 50 mg/kg, 24 h
[2] = Oral bioavailability in C57BL/6 mouse at 50 mg/kg administered as single dose measured up to 24 hrs by LC/MS analysis; assay type: ADME, organism-based; conditions: in vivo
Method in brief: (§1)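 Single dose given to mice either intravenously at 15 mg/kg or orally at 50 mg/kg. Plasma drug concentration was followed over 24 h. Concentrations below LLOQ were reported as half LLOQ.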

[3] = AUC in C57BL/6 mouse at 50 mg/kg, po administered as single dose measured up to 24 hrs by LC/MS analysis; assay type: ADME, organism-based; parameters: route oral, dose 50 mg/kg, time <=24; conditions: in vivo
Method in brief: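 Plasma drug concentration followed over 24 h. Concentrations below LLOQ were entered as half LLOQ. The same formulation was used for a separate intravenous arm at 15 mg/kg.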

[4] = Toxicity in C57BL/6 mouse assessed as effect on globulin level at 50 mg/kg, po administered as 10 consecutive doses measured after 48 hrs; assay type: organism-based; conditions: in vivo
[5] = Toxicity in C57BL/6 mouse assessed as effect on HGB level at 50 mg/kg, po administered as 10 consecutive doses measured after 48 hrs; assay type: organism-based; conditions: in vivo
[6] = Toxicity in C57BL/6 mouse assessed as effect on calcium level at 50 mg/kg, po administered as 10 consecutive doses measured after 48 hrs; assay type: organism-based; conditions: in vivo
[7] = Toxicity in C57BL/6 mouse assessed as effect on total bilirubin level at 50 mg/kg, po administered as 10 consecutive doses measured after 48 hrs; assay type: organism-based; conditions: in vivo
[8] = Toxicity in C57BL/6 mouse assessed as effect on monocyte level at 50 mg/kg, po administered as 10 consecutive doses measured after 48 hrs; assay type: organism-based; conditions: in vivo
[9] = Toxicity in C57BL/6 mouse assessed as effect on AST level at 50 mg/kg, po administered as 10 consecutive doses measured after 48 hrs; assay type: organism-based; conditions: in vivo
[10] = Toxicity in C57BL/6 mouse assessed as effect on neutrophil level at 50 mg/kg, po administered as 10 consecutive doses measured after 48 hrs; assay type: organism-based; conditions: in vivo
[11] = Toxicity in C57BL/6 mouse assessed as effect on AST level at 200 mg/kg, po administered as single dose measured after 48 hrs; assay type: organism-based; conditions: in vivo
[12] = Toxicity in po dosed C57BL/6 mouse assessed as maximum tolerated dose administered as 10 consecutive doses measured after 48 hrs; assay type: organism-based; conditions: in vivo
[13] = Toxicity in C57BL/6 mouse assessed as effect on total bilirubin level at 200 mg/kg, po administered as single dose measured after 48 hrs; assay type: organism-based; conditions: in vivo
[14] = Toxicity in C57BL/6 mouse assessed as effect on albumin level at 200 mg/kg, po administered as single dose measured after 48 hrs; assay type: organism-based; conditions: in vivo
HCC95 = assay: Inhibition of colony formation in human HCC95 cells at 10 uM measured after 10 days by nitroblue tetrazolium chloride reagent based assay relative to control; conditions: HCC95, 240 h
[15] = Toxicity in C57BL/6 mouse assessed as effect on chloride level at 200 mg/kg, po administered as single dose measured after 48 hrs; assay type: organism-based; conditions: in vivo
[16] = Toxicity in C57BL/6 mouse assessed as effect on potassium level at 200 mg/kg, po administered as single dose measured after 48 hrs; assay type: organism-based; conditions: in vivo
[17] = Toxicity in C57BL/6 mouse assessed as effect on lymphocyte level at 50 mg/kg, po administered as 10 consecutive doses measured after 48 hrs; assay type: organism-based; conditions: in vivo
[18] = Toxicity in C57BL/6 mouse assessed as effect on calcium level at 200 mg/kg, po administered as single dose measured after 48 hrs; assay type: organism-based; conditions: in vivo
in vivo = conditions: C57BL/6, mouse, plasma
[19] = Toxicity in C57BL/6 mouse assessed as effect on platelet level at 50 mg/kg, po administered as 10 consecutive doses measured after 48 hrs; assay type: organism-based; conditions: in vivo
[20] = Toxicity in C57BL/6 mouse assessed as effect on ALT level at 50 mg/kg, po administered as 10 consecutive doses measured after 48 hrs; assay type: organism-based; conditions: in vivo
[21] = Toxicity in C57BL/6 mouse assessed as effect on A/G ratio at 200 mg/kg, po administered as single dose measured after 48 hrs; assay type: organism-based; conditions: in vivo
[22] = Oral bioavailability in C57BL/6 mouse; assay type: ADME, organism-based; conditions: in vivo
Method in brief: as §1

[23] = Toxicity in C57BL/6 mouse assessed as effect on Na/K ratio at 200 mg/kg, po administered as single dose measured after 48 hrs; assay type: organism-based; conditions: in vivo
[24] = Toxicity in C57BL/6 mouse assessed as effect on cholesterol level at 50 mg/kg, po administered as 10 consecutive doses measured after 48 hrs; assay type: organism-based; conditions: in vivo
[25] = Toxicity in C57BL/6 mouse assessed as effect on HCT level at 50 mg/kg, po administered as 10 consecutive doses measured after 48 hrs; assay type: organism-based; conditions: in vivo
[26] = Toxicity in C57BL/6 mouse assessed as effect on basophil level at 50 mg/kg, po administered as 10 consecutive doses measured after 48 hrs; assay type: organism-based; conditions: in vivo
[27] = Toxicity in C57BL/6 mouse assessed as effect on RBC level at 50 mg/kg, po administered as 10 consecutive doses measured after 48 hrs; assay type: organism-based; conditions: in vivo
[28] = Toxicity in C57BL/6 mouse assessed as effect on globulin level at 200 mg/kg, po administered as single dose measured after 48 hrs; assay type: organism-based; conditions: in vivo
[29] = Toxicity in C57BL/6 mouse assessed as effect on creatinine level at 200 mg/kg, po administered as single dose measured after 48 hrs; assay type: organism-based; conditions: in vivo
[30] = Toxicity in C57BL/6 mouse assessed as effect on ALT level at 200 mg/kg, po administered as single dose measured after 48 hrs; assay type: organism-based; conditions: in vivo
[31] = Toxicity in C57BL/6 mouse assessed as effect on alkaline phosphatase level at 200 mg/kg, po administered as single dose measured after 48 hrs; assay type: organism-based; conditions: in vivo
[32] = Toxicity in C57BL/6 mouse assessed as effect on glucose level at 200 mg/kg, po administered as single dose measured after 48 hrs; assay type: organism-based; conditions: in vivo
[33] = Toxicity in C57BL/6 mouse assessed as effect on phosphorous level at 50 mg/kg, po administered as 10 consecutive doses measured after 48 hrs; assay type: organism-based; conditions: in vivo
[34] = Toxicity in C57BL/6 mouse assessed as effect on MCH level at 50 mg/kg, po administered as 10 consecutive doses measured after 48 hrs; assay type: organism-based; conditions: in vivo
[35] = Toxicity in C57BL/6 mouse assessed as effect on BUN at 50 mg/kg, po administered as 10 consecutive doses measured after 48 hrs; assay type: organism-based; conditions: in vivo
[36] = Toxicity in po dosed C57BL/6 mouse assessed as maximum tolerated dose administered as single dose measured after 48 hrs; assay type: organism-based; conditions: in vivo
[37] = Toxicity in C57BL/6 mouse assessed as effect on A/G ratio at 50 mg/kg, po administered as 10 consecutive doses measured after 48 hrs; assay type: organism-based; conditions: in vivo
[38] = Toxicity in C57BL/6 mouse assessed as effect on MCV level at 50 mg/kg, po administered as 10 consecutive doses measured after 48 hrs; assay type: organism-based; conditions: in vivo
[39] = Toxicity in C57BL/6 mouse assessed as effect on CPK level at 50 mg/kg, po administered as 10 consecutive doses measured after 48 hrs; assay type: organism-based; conditions: in vivo
[40] = Toxicity in C57BL/6 mouse assessed as effect on BUN/creatinine ratio at 50 mg/kg, po administered as 10 consecutive doses measured after 48 hrs; assay type: organism-based; conditions: in vivo
[41] = Toxicity in C57BL/6 mouse assessed as effect on eosinophil level at 50 mg/kg, po administered as 10 consecutive doses measured after 48 hrs; assay type: organism-based; conditions: in vivo
[42] = Toxicity in C57BL/6 mouse assessed as effect on phosphorous level at 200 mg/kg, po administered as single dose measured after 48 hrs; assay type: organism-based; conditions: in vivo
[43] = Toxicity in C57BL/6 mouse assessed as effect on CPK level at 200 mg/kg, po administered as single dose measured after 48 hrs; assay type: organism-based; conditions: in vivo
[44] = Toxicity in C57BL/6 mouse assessed as effect on albumin level at 50 mg/kg, po administered as 10 consecutive doses measured after 48 hrs; assay type: organism-based; conditions: in vivo
[45] = Toxicity in C57BL/6 mouse assessed as effect on sodium level at 200 mg/kg, po administered as single dose measured after 48 hrs; assay type: organism-based; conditions: in vivo
[46] = Toxicity in C57BL/6 mouse assessed as effect on BUN/creatinine ratio at 200 mg/kg, po administered as single dose measured after 48 hrs; assay type: organism-based; conditions: in vivo
[47] = Toxicity in C57BL/6 mouse assessed as effect on Na/K ratio at 50 mg/kg, po administered as 10 consecutive doses measured after 48 hrs; assay type: organism-based; conditions: in vivo
[48] = Toxicity in C57BL/6 mouse assessed as effect on WBC level at 50 mg/kg, po administered as 10 consecutive doses measured after 48 hrs; assay type: organism-based; conditions: in vivo
[49] = Toxicity in C57BL/6 mouse assessed as effect on creatinine level at 50 mg/kg, po administered as 10 consecutive doses measured after 48 hrs; assay type: organism-based; conditions: in vivo
[50] = Toxicity in C57BL/6 mouse assessed as effect on glucose level at 50 mg/kg, po administered as 10 consecutive doses measured after 48 hrs; assay type: organism-based; conditions: in vivo
[51] = Toxicity in C57BL/6 mouse assessed as effect on sodium level at 50 mg/kg, po administered as 10 consecutive doses measured after 48 hrs; assay type: organism-based; conditions: in vivo
[52] = Toxicity in C57BL/6 mouse assessed as effect on potassium level at 50 mg/kg, po administered as 10 consecutive doses measured after 48 hrs; assay type: organism-based; conditions: in vivo
[53] = Toxicity in C57BL/6 mouse assessed as effect on chloride level at 50 mg/kg, po administered as 10 consecutive doses measured after 48 hrs; assay type: organism-based; conditions: in vivo
[54] = Toxicity in C57BL/6 mouse assessed as effect on cholesterol level at 200 mg/kg, po administered as single dose measured after 48 hrs; assay type: organism-based; conditions: in vivo
[55] = Toxicity in C57BL/6 mouse assessed as effect on MCHC level at 50 mg/kg, po administered as 10 consecutive doses measured after 48 hrs; assay type: organism-based; conditions: in vivo
[56] = Toxicity in C57BL/6 mouse assessed as effect on BUN at 200 mg/kg, po administered as single dose measured after 48 hrs; assay type: organism-based; conditions: in vivo
[57] = Toxicity in C57BL/6 mouse assessed as effect on alkaline phosphatase level at 50 mg/kg, po administered as 10 consecutive doses measured after 48 hrs; assay type: organism-based; conditions: in vivo

## CCN1C(=O)[C@@H](NC(=O)c2cccc(C(F)(F)F)c2)[C@@H](c2ccc(F)cc2)c2c(C)nn(-c3ccccc3)c21 (relative stereo)
[1]
  Cmax: 1.15 µM
[2]
  F: 36%
[3]
  AUC at 24 h: 23.8 µM·h

## CCN1C(=O)[C@@H](NC(=O)c2cccc(C(F)(F)F)c2)[C@@H](c2ccc(F)cc2)c2c(CN)nn(-c3ccccc3)c21 (relative stereo)
[4]
  Activity: Non-Toxic
[5]
  Activity: Non-Toxic
[6]
  Activity: Non-Toxic
[7]
  Activity: Non-Toxic
[8]
  Activity: Non-Toxic
[9]
  Activity: Non-Toxic
[10]
  Activity: Non-Toxic
[11]
  Activity: Non-Toxic
[12]
  MTD at 48 h: 50 mg/kg
[13]
  Activity: Non-Toxic
[14]
  Activity: Non-Toxic
HCC95
  inhibition at 10 µM: 100%
[15]
  Activity: Non-Toxic
[16]
  Activity: Non-Toxic
[17]
  Activity: Non-Toxic
[18]
  Activity: Non-Toxic
In vivo
  clearance: 20 mL/min/kg
[1]
  Cmax: 6 µM
[19]
  Activity: Non-Toxic
[20]
  Activity: Non-Toxic
[21]
  Activity: Non-Toxic
[22]
  bioavailability: 92%
[23]
  Activity: Non-Toxic
[24]
  Activity: Non-Toxic
[25]
  Activity: Non-Toxic
[26]
  Activity: Non-Toxic
[27]
  Activity: Non-Toxic
[28]
  Activity: Non-Toxic
[29]
  Activity: Non-Toxic
[30]
  Activity: Non-Toxic
[31]
  Activity: Non-Toxic
[32]
  Activity: Non-Toxic
[33]
  Activity: Non-Toxic
[34]
  Activity: Non-Toxic
[35]
  Activity: Non-Toxic
[36]
  MTD at 48 h: 200 mg/kg
[37]
  Activity: Non-Toxic
[38]
  Activity: Non-Toxic
[39]
  Activity: Non-Toxic
[40]
  Activity: Non-Toxic
[41]
  Activity: Non-Toxic
[42]
  Activity: Non-Toxic
[43]
  Activity: Non-Toxic
[44]
  Activity: Non-Toxic
[45]
  Activity: Non-Toxic
[46]
  Activity: Non-Toxic
[47]
  Activity: Non-Toxic
[48]
  Activity: Non-Toxic
[49]
  Activity: Non-Toxic
[50]
  Activity: Non-Toxic
[51]
  Activity: Non-Toxic
[52]
  Activity: Non-Toxic
[53]
  Activity: Non-Toxic
[54]
  Activity: Non-Toxic
[55]
  Activity: Non-Toxic
[56]
  Activity: Non-Toxic
[57]
  Activity: Non-Toxic
